The test system of one assay is mBLM-challenged mice. In words: MX69. It is filed as in vivo, mouse. To be noted: n = 5. A digest of the protocol: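 Mice under avertin anaesthesia (400 mg/kg i.p.) received intratracheal bleomycin, 1 U/kg in LPS-free PBS, six times at 14-day intervals. The MDM2 inhibitor was given at 100 mg/kg/day i.p. for 3 days after every challenge and for 3 days before sacrifice. Read-outs: Slug immunoblot in sorted AEC2s (GAPDH loading control), right-lung hydroxyproline, Masson staining, and AEC2 colony-forming efficiency.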

The subject of another assay is AEC2s. It is filed as cell-based, mouse. The settings on record: 3D Matrigel co-culture with MLg2908 cells, Day 14, n = 3. In outline: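 Mouse AEC2s were sorted as DAPI-negative, lineage-negative, EpCAM-positive cells from lineage-depleted lung cells. 5 × 10^3 cells were embedded in Matrigel/DMEM (1:1) with 2 × 10^5 MLg2908 cells in Transwell inserts. Lower-chamber DMEM contained ITS, 10% FBS and antibiotics, changed daily. On Day 14, colonies above a size cutoff were counted by microscopy. CFE = colonies / input AEC2s.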

In assay [1] the test system is SLUG degradation in AEC2s. The assay is described as follows: SLUG degradation in AEC2s with cycloheximide plus 3MA or MG132. It is filed as cell-based, mouse. The settings on record: CHX 10 μg/mL with 3 MA 5 mmol/L or MG132 10 μmol/L.
The target of assay [2] is TRIB3 (immobilized on CM5 sensor chips) (UniProt Q96RU7). In words: SPR. For orientation: SPR reads the build-up and loss of mass on a sensor chip optically.

Peptide text beside a SMILES is read from it. * marks the point of attachment. Cbz = O=C(OCc1ccccc1)*

Chain of UniProt Q96RU7 (Q96RU7 whole entry): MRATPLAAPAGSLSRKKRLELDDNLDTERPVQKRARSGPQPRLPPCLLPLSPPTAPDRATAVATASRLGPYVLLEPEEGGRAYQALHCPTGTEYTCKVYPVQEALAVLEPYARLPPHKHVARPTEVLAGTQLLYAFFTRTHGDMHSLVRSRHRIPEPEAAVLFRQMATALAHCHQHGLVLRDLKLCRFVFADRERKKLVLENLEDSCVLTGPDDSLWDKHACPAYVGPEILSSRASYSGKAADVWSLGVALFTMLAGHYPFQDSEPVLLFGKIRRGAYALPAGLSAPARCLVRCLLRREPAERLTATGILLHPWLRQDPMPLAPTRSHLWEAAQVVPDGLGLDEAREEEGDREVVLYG

Take `Cc1ccc(NS(=O)(=O)c2ccc3c(c2)C2C=CCC2C(c2ccc(C(=O)O)cc2)N3)cc1C` (stereo not shown) [MX69]: the “level of Slug in AEC2s” value in the assay on mBLM-challenged mice (AEC2s isolated from fibrotic mice but not control mice, immunoblot) is listed as “increased”. The “protein level of MDM2 in AEC2s” value with mBLM-challenged mice (AEC2s isolated from fibrotic mice, immunoblot) is recorded as “decreased”. Further, the “capacity of AEC2s mediated LAR (colony-forming efficiency)” value with mBLM-challenged mice (AEC2s sorted from MX69 treated mBLM mice) is reported as “further declined”. Take `Oc1c2ccccc2c2c3c(cccc13)N=N2` [SP600125]: the “CFE of AEC2s” value with AEC2s is “decreased”. Same read-out and setting: in the case of `C[S+]([O-])c1ccc(-c2nc(-c3ccncc3)c(-c3ccc(F)cc3)[nH]2)cc1` (stereo not shown) [SB203580] it was “decreased”. `CC(C)C[C@@H](C=O)NC(=O)[C@H](CC(C)C)NC(=O)[C@H](CC(C)C)NC(=O)OCc1ccccc1` [MG132] (Cbz-Leu-Leu-Leu-aldehyde): in assay [1], the SLUG degradation result was “suppressed”. Consider “MR2 (from UniProt Q00987 460-470) (peptide)”, for which the dissociation constant (Kd) (in general, the equilibrium constant for the complex coming apart) in assay [2] worked out at 0.046 µM.

The record behind these values is publication PMC10150180 (Acta Pharmaceutica Sinica. B, 2023).
